Experimental data from ChEMBL document CHEMBL5331128, “Alicyclic Ring Size Variation of 4-Phenyl-2-naphthoic Acid Derivatives as P2Y14 Receptor Antagonists” (J Med Chem, 2023).
Active and inactive are the calls of the source.

Tests used:
P2Y purinoceptor 14 [1] = target: T1, P2Y purinoceptor 14 (Homo sapiens, UniProt Q15391); assay: (§1) Displacement of fluorescent tracer 4-(4-(1-(4-(1-(6-(3-carboxylato-4-(3-iminio-3H-xanthen-9-yl)benzamido)hexyl)-4,5-dihydro-1H-pyrrol-3-yl)butyl)piperidin-1-ium-4-yl)phenyl)-7-(4-(trifluoromethyl)phenyl)-2-naphthoate from human P2Y14R stably expressed in CHO cells by flow cytometry; type: cell-based
T1 sequence (Q15391 whole entry): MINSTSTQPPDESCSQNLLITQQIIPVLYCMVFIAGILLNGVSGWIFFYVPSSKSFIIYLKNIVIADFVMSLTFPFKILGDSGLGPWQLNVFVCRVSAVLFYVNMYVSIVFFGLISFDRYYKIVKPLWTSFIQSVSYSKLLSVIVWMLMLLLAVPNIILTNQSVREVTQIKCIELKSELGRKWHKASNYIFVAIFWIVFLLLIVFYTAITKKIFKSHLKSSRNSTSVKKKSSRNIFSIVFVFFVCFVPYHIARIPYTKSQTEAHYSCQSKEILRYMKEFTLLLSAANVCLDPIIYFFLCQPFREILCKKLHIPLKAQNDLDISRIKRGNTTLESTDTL
Method in brief: (§2)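 Whole-cell competitive binding: CHO cells expressing hP2Y14R (or HEK-293 cells expressing mP2Y14R) incubated with AlexaFluor488-labelled antagonist tracer at 20 nM.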

[2] = Selectivity ratio, ratio of IC50 for displacement of fluorescent tracer 4-(4-(1-(4-(1-(6-(3-carboxylato-4-(3-iminio-3H-xanthen-9-yl)benzamido)hexyl)-4,5-dihydro-1H-pyrrol-3-yl)butyl)piperidin-1-ium-4-yl)phenyl)-7-(4-(trifluoromethyl)phenyl)-2-naphthoate from mouse P2Y14R stably expressed in human HEK293 cells to IC50 for displacement of fluorescent tracer 4-(4-(1-(4-(1-(6-(3-carboxylato-4-(3-iminio-3H-xanthen-9-yl)benzamido)hexyl)-4,5-dihydro-1H-pyrrol-3-yl)butyl)piperidin-1-ium-4-yl)phenyl)-7-(4-(trifluoromethyl)phenyl)-2-naphthoate from human P2Y14R stably expressed in CHO cells; type: cell-based
P2Y purinoceptor 14 [3] = target: T1, P2Y purinoceptor 14; assay: as §1, with “cells assessed as inhibition constant” for “cells”; type: cell-based; method in brief: as §2
P2Y purinoceptor 14 [4] = target: T2, P2Y purinoceptor 14 (Mus musculus, UniProt Q9ESG6); assay: Displacement of fluorescent tracer 4-(4-(1-(4-(1-(6-(3-carboxylato-4-(3-iminio-3H-xanthen-9-yl)benzamido)hexyl)-4,5-dihydro-1H-pyrrol-3-yl)butyl)piperidin-1-ium-4-yl)phenyl)-7-(4-(trifluoromethyl)phenyl)-2-naphthoate from mouse P2Y14R stably expressed in human HEK293 cells by flow cytometry; type: cell-based
T2 sequence (Q9ESG6 whole entry): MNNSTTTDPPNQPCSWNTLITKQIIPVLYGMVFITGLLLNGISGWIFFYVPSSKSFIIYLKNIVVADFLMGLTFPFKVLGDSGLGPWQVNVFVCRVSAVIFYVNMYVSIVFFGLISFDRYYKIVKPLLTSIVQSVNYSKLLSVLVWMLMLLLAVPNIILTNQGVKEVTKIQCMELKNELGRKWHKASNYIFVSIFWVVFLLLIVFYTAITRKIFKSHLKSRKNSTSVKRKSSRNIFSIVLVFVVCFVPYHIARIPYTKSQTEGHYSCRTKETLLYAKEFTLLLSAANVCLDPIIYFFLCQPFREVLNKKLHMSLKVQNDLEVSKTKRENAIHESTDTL
Method in brief: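 Whole-cell competitive binding: CHO cells expressing hP2Y14R (or HEK-293 cells expressing mP2Y14R) incubated with AlexaFluor488-labelled antagonist tracer at 20 nM. […] Ki derived by dividing IC50 by 1.72.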

[5] = Lipophilicity, log D of compound at pH 7.4 incubated for 20 hrs by HPLC analysis; type: physicochemical; conditions: buffer
Mus musculus [6] = assay: Antiallodynic activity in CCI surgery neuropathic pain Hsd:ICR mouse model assessed as reversal of mechano-allodynia by measuring paw withdrawal threshold at 10 micromol/kg,po and measured upto 6 hrs by von frey test; type: functional, organism-based; conditions: dose 10.0 µmol/kg
Method in brief: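 CCI neuropathic pain in adult male CD-1 mice. Single oral gavage dose of 10 μmol/kg on day 7 post-surgery. Vehicle 5% DMSO + 10% (Kolliphor HS 15:DMSO 5:95) in 0.5% methylcellulose, 0.2 mL. Von Frey paw withdrawal threshold on both hindpaws. Mean ± SD; two-way ANOVA with Dunnett's test.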

Mus musculus [7] = assay: Anti-asthmatic activity against OVA/Aspergillus-sensitized protease-mediated C57BL/6J mouse model allergic asthma assessed as reduction in neutrophils in BAL fluid at 10 mg/kg,ip followed by 0.5 hrs OVA challenge and measured after 48 hrs; type: functional, organism-based; conditions: time 48.5 hrs
Mus musculus [8] = assay: Antiallodynic activity in CCI surgery neuropathic pain Hsd:ICR mouse model assessed as reversal of mechano-allodynia by measuring paw withdrawal threshold at 10 micromol/kg,ip and measured upto 5 days by von frey test; type: functional, organism-based; conditions: dose 10.0 µmol/kg, time <= 5.0 day
Method in brief: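 CCI neuropathic pain in adult male Hsd:ICR (CD-1) mice (20–30 g). Single i.p. injection on day 7 after sciatic nerve constriction, at peak pain. Vehicle 10% (Kolliphor HS 15:DMSO 5:95) in saline, 0.2 mL. Paw withdrawal threshold by von Frey filaments on ipsilateral and contralateral hindpaws. Mean ± SD; two-way ANOVA with Dunnett's test versus day 0 and day 7.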

Mus musculus [9] = assay: Anti-asthmatic activity against OVA/Aspergillus-sensitized protease-mediated C57BL/6J mouse model allergic asthma assessed as reduction in lymphocytes in BAL fluid at 10 mg/kg,ip followed by 0.5 hrs OVA challenge and measured after 48 hrs; type: functional, organism-based; conditions: time 48.5 hrs
Mus musculus [10] = assay: Anti-asthmatic activity against OVA/Aspergillus-sensitized protease-mediated C57BL/6J mouse model allergic asthma assessed as reduction in macrophages in BAL fluid at 10 mg/kg,ip followed by 0.5 hrs OVA challenge and measured after 48 hrs; type: functional, organism-based; conditions: time 48.5 hrs
Mus musculus [11] = assay: Anti-asthmatic activity against OVA/Aspergillus-sensitized protease-mediated C57BL/6J mouse model allergic asthma assessed as reduction in airway eosinophilia in BAL fluid at 10 mg/kg,ip followed by 0.5 hrs OVA challenge and measured after 48 hrs; type: functional, organism-based; conditions: time 48.5 hrs

Molecule `O=C(O)c1cc(-c2ccc(C3CCCNCCC3)cc2)c2ccc(-c3ccc(C(F)(F)F)cc3)cc2c1` has an IC50 (P2Y purinoceptor 14 [1]) of 18.5 nM, a Ratio IC50 [2] of 0.627 and a Ki (P2Y purinoceptor 14 [3]) of 10.8 nM. It also gave an IC50 (P2Y purinoceptor 14 [4]) of 11.6 nM and a logD at 20 h [5] of 2.5.

For `O=C(O)c1cc(-c2ccc(C3(O)CC4(CNC4)C3)cc2)c2ccc(-c3ccc(C(F)(F)F)cc3)cc2c1`, the Ki (P2Y purinoceptor 14 [3]) was 12.1 nM and the logD at 20 h [5] was 0.81.

Work on `O=C(O)c1cc(-c2ccc(/C3=C/CCNCCC3)cc2)c2ccc(-c3ccc(C(F)(F)F)cc3)cc2c1` yielded an IC50 (P2Y purinoceptor 14 [1]) of 58.4 nM, a Ki (P2Y purinoceptor 14 [3]) of 34 nM and a logD at 20 h [5] of 2.9.

In the case of `COC1(c2ccc(-c3cc(C(=O)O)cc4cc(-c5ccc(C(F)(F)F)cc5)ccc34)cc2)CC2(CNC2)C1`, the IC50 (P2Y purinoceptor 14 [1]) is reported as 46.5 nM, the Ki (P2Y purinoceptor 14 [3]) is reported as 27 nM and the logD at 20 h [5] is reported as 1.8.

In the case of `O=C(O)c1cc(-c2ccc(C3C[C@H]4CNC[C@@H]4C3)cc2)c2ccc(-c3ccc(C(F)(F)F)cc3)cc2c1` (racemic), the Ki (P2Y purinoceptor 14 [3]) is reported as 18.6 nM and the logD at 20 h [5] is reported as 2.4.

`O=C(O)c1cc(-c2ccc(C3CC4(CNC4)C3)cc2)c2ccc(-c3ccc(C(F)(F)F)cc3)cc2c1` gave a Ki (P2Y purinoceptor 14 [3]) of 27.1 nM and a logD at 20 h [5] of 1.9.

Molecule `O=C(O)c1cc(-c2ccc(C3=C[C@H]4CNC[C@@H]4C3)cc2)c2ccc(-c3ccc(C(F)(F)F)cc3)cc2c1` (racemic) has a Ratio IC50 [2] of 0.336, a Ki (P2Y purinoceptor 14 [3]) of 9.65 nM and an IC50 (P2Y purinoceptor 14 [4]) of 5.57 nM. For the same molecule, the logD at 20 h [5] was 2.2.

Molecule `O=C(O)c1cc(-c2ccc(C3CNC3)cc2)c2ccc(-c3ccc(C(F)(F)F)cc3)cc2c1` has a Ki (P2Y purinoceptor 14 [3]) of 38.3 nM and a logD at 20 h [5] of 1.4.

With `CCOC(=O)N1C[C@H]2C[C@@H](C1)[C@@]2(O)c1ccc(-c2cc(C(=O)OCC(=O)N(C)C)cc3cc(-c4ccc(C(F)(F)F)cc4)ccc23)cc1` the Activity (Mus musculus [6]) was “Active”, the Activity (Mus musculus [7]) was “inactive” and the Activity (Mus musculus [8]) was “Active”. For the same molecule, the Activity (Mus musculus [9]) was “inactive”, the Activity (Mus musculus [10]) was “inactive” and the Activity (Mus musculus [11]) was “inactive”.

With `O=C(O)c1cc(-c2ccc([C@@H]3[C@@H]4CNC[C@H]3C4)cc2)c2ccc(-c3ccc(C(F)(F)F)cc3)cc2c1` the IC50 (P2Y purinoceptor 14 [1]) was 524 nM, the Ki (P2Y purinoceptor 14 [3]) was 305 nM and the logD at 20 h [5] was 2.8.
